Active and inactive are the calls of the source. The rule behind the calls is not given here.
How the values were obtained:
Mus musculus [1] = experiment: Antioxidant activity in STZ-induced diabetic Kunming mouse assessed as increase in GSH level in kidney at 160 mg/kg, po administered daily via gavage for 8 weeks and measured at 6 hrs post-final drug dose by microplate reader analysis; type: functional
Rattus norvegicus = species on record: Rattus norvegicus; experiment: Selectivity index, ratio of IC50 for Wistar rat kidney ALR1 to IC50 for Wistar rat lens ALR2
In short: (§1)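 Aldose reductases (ALR2, ALR1) prepared from Wistar rats (200-250 g). NADPH loss followed at 340 nm for 4 min after substrate start, following 10 min preincubation. ALR2: pH 6.2 phosphate, 30 °C, NADPH 0.10 mM, D,L-glyceraldehyde 10 mM. ALR1: pH 7.2, 37 °C, NADPH 0.12 mM, D-glucuronate 20 mM. 0.5% DMSO; non-enzymatic rate subtracted. IC50 from log dose-response with ≥3 concentrations (20-80% inhibition), triplicate.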

Mus musculus [2] = experiment: Antidiabetic activity in STZ-induced Kunming mouse model of diabetes assessed as reduction in blood glucose level at 80 mg/kg, po administered daily via gavage for 8 weeks and measured at week 6; type: functional; conditions: 1008 h, time 6 weeks
Mus musculus [3] = experiment: Reno-protective activity in STZ-induced Kunming mouse model of diabetes assessed as urinary total protein excretion at 80 mg/kg, po administered daily via gavage for 8 weeks and measured at week 8 relative to control; type: functional
Mus musculus [4] = experiment: Reno-protective activity in STZ-induced Kunming mouse model of diabetes assessed as reduction in albumin to creatinine ratio at 80 mg/kg, po administered daily via gavage for 8 weeks; type: functional; conditions: 1344 h
[5] = biological target: Aldo-keto reductase family 1 member B1 (Rattus norvegicus) (UniProt P07943); experiment: Potency index, ratio of IC50 of epalrestat to IC50 of compound for inhibition of Wistar rat lens ALR2 using D,L-glyceraldehyde and NADPH as substrate preincubated for 10 mins followed by substrate addition and measured for 4 mins by spectrophotometric analysis; type: tissue-based; conditions: time 14.0 min; in short: as §1
Mus musculus [6] = experiment: Antioxidant activity in STZ-induced diabetic Kunming mouse assessed as increase in SOD level in kidney at 160 mg/kg, po administered daily via gavage for 8 weeks and measured at 6 hrs post-final drug dose; type: functional
Mus musculus [7] = experiment: Reno-protective activity in STZ-induced Kunming mouse model of diabetes assessed as urinary total protein excretion at 80 mg/kg, po administered daily via gavage for 8 weeks and measured at week 6 relative to control; type: functional; conditions: time 6 weeks
Mus musculus [8] = experiment: Antioxidant activity in STZ-induced diabetic Kunming mouse assessed as increase in SOD level in kidney at 80 mg/kg, po administered daily via gavage for 8 weeks and measured at 6 hrs post-final drug dose; type: functional
[9] = Inhibition of polyol pathway in STZ-induced Kunming mouse model of diabetes assessed as decrease in sorbitol level in kidney cortex at 80 mg/kg, po administered QD via gavage for 4 weeks and measured at 6 hrs post-final drug dose by fluorospectrophotometric analysis; type: functional; conditions: 672 h
Mus musculus [10] = experiment: Reno-protective activity in STZ-induced Kunming mouse model of diabetes assessed as glomerular atrophy and inflammatory cell infiltration at 160 mg/kg, po administered daily via gavage for 8 weeks by H and E staining based histological analysis; type: functional, organism-based
Brain = experiment: Antioxidant activity in rat brain assessed as inhibition of lipid peroxidation at 50 to 100 uM by TBARS assay; type: functional, tissue-based; conditions: dose 50-100 µM
In short: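 Rat brain freshly homogenized in ice-cold saline and centrifuged; supernatant protein measured by Coomassie. Hydroxyl radical-driven lipid peroxidation read as MDA/TBARS with a commercial kit.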

Mus musculus [11] = experiment: Antidiabetic activity in STZ-induced Kunming mouse model of diabetes assessed as reduction in blood glucose level at 160 mg/kg, po administered daily via gavage for 8 weeks and measured at week 8; type: functional; conditions: 1344 h
Mus musculus [12] = experiment: Antidiabetic activity in STZ-induced Kunming mouse model of diabetes assessed as reduction in blood glucose level at 80 mg/kg, po administered daily via gavage for 8 weeks and measured at week 2; type: functional; conditions: 336 h, time 2 weeks
Mus musculus [13] = experiment: Reno-protective activity in STZ-induced Kunming mouse model of diabetes assessed as reduction in urinary total protein excretion at 80 mg/kg, po administered QD via gavage for 4 weeks and measured at week 2 to 4; type: functional, organism-based; conditions: time 2-4 weeks
Mus musculus [14] = experiment: Reno-protective activity in STZ-induced Kunming mouse model of diabetes assessed as normal kidney structure at 80 mg/kg, po administered QD via gavage for 4 weeks by H and E staining based histological analysis; type: functional, organism-based
[15] = Inhibition of polyol pathway in STZ-induced Kunming mouse model of diabetes assessed as decrease in sorbitol level in kidney cortex at 160 mg/kg, po administered daily via gavage for 8 weeks and measured at 6 hrs post-final drug dose by fluorospectrophotometric analysis; type: functional; conditions: 1344 h
Mus musculus [16] = experiment: Reno-protective activity in STZ-induced Kunming mouse model of diabetes assessed as urinary total protein excretion at 160 mg/kg, po administered daily via gavage for 8 weeks and measured at week 8 relative to control; type: functional
Mus musculus [17] = experiment: Antidiabetic activity in STZ-induced Kunming mouse model of diabetes assessed as reduction in blood glucose level at 80 to 160 mg/kg, po administered daily via gavage for 8 weeks and measured at 2 to 5 hrs post-last drug dose; type: functional, organism-based; conditions: dose 80-160 mg/kg
[18] = Inhibition of polyol pathway in STZ-induced Kunming mouse model of diabetes assessed as decrease in sorbitol level in kidney cortex at 80 mg/kg, po administered daily via gavage for 8 weeks and measured at 6 hrs post-final drug dose by fluorospectrophotometric analysis; type: functional; conditions: 1344 h
Mus musculus [19] = experiment: Antioxidant activity in STZ-induced diabetic Kunming mouse assessed as rise in liver MDA level at 160 mg/kg, po administered daily via gavage for 8 weeks and measured at 6 hrs post-final drug dose relative to normal group; type: functional
[20] = biological target: Aldo-keto reductase family 1 member B1 (Rattus norvegicus) (UniProt P07943); experiment: Uncompetitive inhibition of Wistar rat lens ALR2 at 2.5 mM using D,L-glyeraldehyde as substrate in presence of varying levels of NADPH by double reciprocal plot analysis; type: tissue-based
In short: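 Rat ALR2 kinetics run under the assay conditions with inhibitor at 10 and 5 nM. Either D,L-glyceraldehyde varied (7.5-0.94 mM) with cofactor 0.025 mM, or NADPH varied (25-3.125) with glyceraldehyde 2.5 mM. Mode assigned from double-reciprocal plots.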

[21] = biological target: Aldo-keto reductase family 1 member B1 (Rattus norvegicus, UniProt P07943); experiment: Inhibition of Wistar rat lens ALR2 assessed as reduction in NADPH oxidation using D,L-glyceraldehyde and NADPH as substrate preincubated for 10 mins followed by substrate addition and measured for 4 mins by spectrophotometric analysis; type: tissue-based
Mus musculus [22] = experiment: Antidiabetic activity in STZ-induced Kunming mouse model of diabetes assessed as reduction in blood glucose level at 160 mg/kg, po administered daily via gavage for 8 weeks and measured at week 2; type: functional; conditions: 336 h, time 2 weeks
Mus musculus [23] = experiment: Antioxidant activity in STZ-induced diabetic Kunming mouse assessed as reduction in liver MDA level at 80 mg/kg, po administered QD via gavage for 4 weeks and measured at 6 hrs post-final drug dose relative to STZ-treated group; type: functional; conditions: 672 h
Mus musculus [24] = experiment: Reno-protective activity in STZ-induced Kunming mouse model of diabetes assessed as urinary total protein excretion at 160 mg/kg, po administered daily via gavage for 8 weeks and measured at week 6 relative to control; type: functional; conditions: time 6 weeks
Mus musculus [25] = experiment: Reno-protective activity in STZ-induced Kunming mouse model of diabetes assessed as urinary total protein excretion at 80 mg/kg, po administered daily via gavage for 8 weeks and measured at week 4 relative to control; type: functional; conditions: time 4 weeks

For `COc1cc(/C=C/c2cccc3c2oc(=O)n3CC(=O)O)ccc1O`, the Activity (Mus musculus [1]) was 210%, the Ratio IC50 (Rattus norvegicus) was 710 and the inhibition in vivo at 80 mg/kg (Mus musculus [2]) was 19%. The Activity (Mus musculus [3]) was 53%, the inhibition in vivo at 80 mg/kg (Mus musculus [4]) was 67% and the Ratio IC50 [5] was 15. For the same compound, the Activity (Mus musculus [6]) was 38%, the Activity (Mus musculus [7]) was 50% and the Activity (Mus musculus [8]) was 177%. The inhibition in vivo at 80 mg/kg [9] was 24%, the Activity (Mus musculus [10]) was “inactive” and the Activity (Brain) was “Active”. For the same compound, the inhibition in vivo at 160 mg/kg (Mus musculus [11]) was 20%, the inhibition in vivo at 80 mg/kg (Mus musculus [12]) was 18% and the Activity (Mus musculus [13]) was “Active”. The Activity (Mus musculus [14]) was “Active”, the inhibition in vivo at 160 mg/kg [15] was 18% and the Activity (Mus musculus [16]) was 58%. For the same compound, the Activity (Mus musculus [17]) was “Active”, the inhibition in vivo at 80 mg/kg [18] was 19% and the Activity (Mus musculus [19]) was 39%. For the same compound, the inhibition [20] was “Active”, the IC50 [21] was 6.9 nM and the inhibition in vivo at 160 mg/kg (Mus musculus [22]) was 35%. It also gave an inhibition in vivo at 80 mg/kg (Mus musculus [23]) of 54%, an Activity (Mus musculus [24]) of 36% and an Activity (Mus musculus [25]) of 78%.

— ChEMBL document CHEMBL4732211, “Multifunctional agents based on benzoxazolone as promising therapeutic drugs for diabetic nephropathy” (Eur J Med Chem, 2021)
